Activity calls are given as the source filed them. The rule behind the calls is not given here.
Legend:
[1] = Cytotoxicity against human HG23 cells at 48 hrs; format: cell-based; conditions: for CC50 at 48 h: HG23 cells, read-out: TD50; for CC50: hg23, 48 h, 48 h, read-out: TD50 (the source's name)
In short: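 Norwalk virus replicon-harboring HG23 cells were treated with compound for 48 h, then assayed with a commercial cell cytotoxicity kit. The median toxic dose (TD50) was calculated from this read-out. Values are the average of two independent experiments ± standard deviation.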

[2] = Therapeutic index, ratio of TD50 for human HG23 cells to ED50 for Norovirus infected in HG23 cells; format: cell-based; conditions: for selectivity ratio: HG23 cells, read-out: Ratio TD50/ED50; for Ratio TD50/ED50: hg23
In short: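 TD50 in HG23 replicon cells was measured with a cell cytotoxicity assay kit after 48 h of treatment. […] The index is TD50 divided by ED50.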

Norovirus [3] = experiment: Antiviral activity against Norovirus infected in HG23 cells assessed as inhibition of viral replication at 24 hrs by qRT-PCR analysis; format: functional; conditions: read-out: ED50 (the source's name)
In short: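 Norwalk virus replicon-bearing HG23 cells were treated with compound, and NV genome levels were quantified by qRT-PCR at 24 h post-treatment. ED50 was derived from the reduction in genome levels. Values are the average of two independent experiments ± standard deviation.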

Norovirus [4] = experiment: Inhibition of Norovirus 3C protease

Row | Compound | EC50 (Norovirus [3]; Norovirus, HG23, 24 h) [µM] | inhibition (Norovirus [4]) | other results
1 | O=C(CNS(=O)(=O)NCc1cccc(Oc2ccccc2)c1)N1CCN(Cc2ccccc2)CC1 [listing 1 of 2 here] | 5.5 |  | CC50 at 48 h [1]: 145 µM; selectivity ratio [2]: 26
2 | CC(NS(=O)(=O)NCc1cccc(Oc2ccccc2)c1)C(=O)NCCN1CCOCC1 (racemic; 7b) |  | inactive | 
3 | CSCCC(NS(=O)(=O)NCc1cccc(Oc2ccccc2)c1)C(=O)NCCN1CCOCC1.Cl (racemic; 7d) |  |  | CC50 [1]: 230 µM; Ratio TD50/ED50 [2]: 54
4 | CCCC(NS(=O)(=O)NCc1cccc(Oc2ccccc2)c1)C(=O)NCCN1CCOCC1 (racemic) | > 10 | inactive | 
5 | CN(CC(=O)NCCN1CCOCC1)S(=O)(=O)NCc1cccc(Oc2ccccc2)c1 [listing 1 of 2 here] | 5.2 |  | CC50 at 48 h [1]: 320 µM; Ratio TD50/ED50 [2]: 63
6 | CCOC(=O)N1CCN(C(=O)CNS(=O)(=O)NCc2cccc(Oc3ccccc3)c2)CC1 | 8.2 | inactive | CC50 at 48 h [1]: 130 µM
7 | O=C(CNS(=O)(=O)NCc1cccc(Oc2ccccc2)c1)NCCN1CCOCC1 [listing 1 of 3 here] |  |  | CC50 [1]: 330 µM; selectivity ratio [2]: 65; EC50 (Norovirus [3]): 5.1 µM
8 | Cl.O=C(CNS(=O)(=O)NCc1cccc(Oc2ccccc2)c1)N1CCN(Cc2ccccc2)CC1 |  |  | CC50 [1]: 120 µM; Ratio TD50/ED50 [2]: 21; EC50 (Norovirus [3]): 5.7 µM
9 | O=C(CNS(=O)(=O)NCc1cccc(Oc2ccccc2)c1)NC1CCC(C(=O)O)CC1 (configuration not stated) | > 10 | inactive | 
10 | O=C(CNS(=O)(=O)NCc1cccc(Oc2ccccc2)c1)NCc1ccco1 | > 10 | inactive | 
11 | CC(NS(=O)(=O)NCc1cccc(Oc2ccccc2)c1)C(=O)NCCN1CCOCC1 (racemic; 6b) [listing 1 of 2 here] | > 10 |  | 
12 | O=C(O)CCCCN1CCN(Cc2cccc(Oc3ccccc3)c2)S1(=O)=O | 6.1 |  | 
13 | CN(CC(=O)NCCN1CCOCC1)S(=O)(=O)NCc1cccc(Oc2ccccc2)c1 [listing 2 of 2 here] |  | inactive | 
14 | O=C(CN(Cc1ccccc1)S(=O)(=O)NCc1cccc(Oc2ccccc2)c1)NCCN1CCOCC1 [listing 1 of 3 here] | 3.8 |  | CC50 at 48 h [1]: 45 µM
15 | O=C(CNS(=O)(=O)NCc1cccc(Oc2ccccc2)c1)NCc1ccccc1 | 8.1 | inactive | CC50 at 48 h [1]: 47 µM
16 | CSCCC(NS(=O)(=O)NCc1cccc(Oc2ccccc2)c1)C(=O)NCCN1CCOCC1 (racemic; 6d) [listing 1 of 2 here] | 4.5 |  | CC50 at 48 h [1]: 124 µM; selectivity ratio [2]: > 27

Row | Compound | EC50 (Norovirus [3]; Norovirus, HG23, 24 h) [µM] | inhibition (Norovirus [4]) | other results
17 | CSCCC(NS(=O)(=O)NCc1cccc(Oc2ccccc2)c1)C(=O)NCCN1CCOCC1 (racemic; 6d) [listing 2 of 2 here] |  | inactive | 
18 | O=S1(=O)NCCN1Cc1cccc(Oc2ccccc2)c1 | 4.1 |  | 
19 | COC(=O)CNS(=O)(=O)NCc1cccc(Oc2ccccc2)c1 | > 10 | inactive | 
20 | O=C(CNS(=O)(=O)NCc1cccc(Oc2ccccc2)c1)NCCc1ccccc1 | > 10 | inactive | 
21 | O=S1(=O)N(CCN2CCOCC2)CCN1Cc1cccc(Oc2ccccc2)c1 | 4.2 |  | CC50 at 48 h [1]: 51 µM
22 | O=C(CNS(=O)(=O)NCc1cccc(Oc2ccccc2)c1)N1CCN(Cc2ccccc2)CC1 [listing 2 of 2 here] |  | inactive | 
23 | O=C(CNS(=O)(=O)NCc1cccc(Oc2ccccc2)c1)NCCN1CCOCC1 [listing 2 of 3 here] |  | inactive | 
24 | O=C(CN(Cc1ccccc1)S(=O)(=O)NCc1cccc(Oc2ccccc2)c1)NCCN1CCOCC1 [listing 2 of 3 here] |  |  | CC50 [1]: 55 µM; EC50 (Norovirus [3]): 3.9 µM
25 | CC(NS(=O)(=O)NCc1cccc(Oc2ccccc2)c1)C(=O)NCCN1CCOCC1 (racemic; 6b) [listing 2 of 2 here] |  | inactive | 
26 | O=C(CNS(=O)(=O)NCc1cccc(Oc2ccccc2)c1)NCCN1CCOCC1 [listing 3 of 3 here] | 8.5 |  | CC50 at 48 h [1]: 165 µM
27 | O=C(O)C1CCN(C(=O)CNS(=O)(=O)NCc2cccc(Oc3ccccc3)c2)CC1 | > 10 | inactive | 
28 | COC(=O)C1CCC(NC(=O)CNS(=O)(=O)NCc2cccc(Oc3ccccc3)c2)CC1 (configuration not stated) | > 10 | inactive | CC50 at 48 h [1]: 75 µM
29 | CSCCC(NS(=O)(=O)NCc1cccc(Oc2ccccc2)c1)C(=O)NCCN1CCOCC1 (racemic; 7d) |  | inactive | 
30 | CN(CC(=O)NCCN1CCOCC1)S(=O)(=O)NCc1cccc(Oc2ccccc2)c1.Cl |  |  | CC50 [1]: 235 µM; Ratio TD50/ED50 [2]: 24; EC50 (Norovirus [3]): 10.1 µM
31 | COC(=O)C1CCN(C(=O)CNS(=O)(=O)NCc2cccc(Oc3ccccc3)c2)CC1 | > 10 | inactive | 
32 | O=C(CN(Cc1ccccc1)S(=O)(=O)NCc1cccc(Oc2ccccc2)c1)NCCN1CCOCC1 [listing 3 of 3 here] |  | inactive | 

— ChEMBL document CHEMBL1955792, “Potent norovirus inhibitors based on the acyclic sulfamide scaffold” (Bioorg Med Chem, 2012)
